Source: ChEMBL document CHEMBL1135207, “Novel route to the synthesis of peptides containing 2-amino-1'-hydroxymethyl ketones and their application as cathepsin K inhibitors” (Bioorg Med Chem Lett, 2002)

What was measured:
Cathepsin S = Cathepsin S (Homo sapiens, UniProt P25774); assay: Binding affinity of compound was evaluated against cathepsin S.
Cathepsin B = Cathepsin B (Homo sapiens, UniProt P07858); assay: Binding affinity against cathepsin B
Cathepsin K = target: T1, Cathepsin K (Homo sapiens, UniProt P43235); assay: Binding affinity against cathepsin K
T1 sequence (P43235 whole entry): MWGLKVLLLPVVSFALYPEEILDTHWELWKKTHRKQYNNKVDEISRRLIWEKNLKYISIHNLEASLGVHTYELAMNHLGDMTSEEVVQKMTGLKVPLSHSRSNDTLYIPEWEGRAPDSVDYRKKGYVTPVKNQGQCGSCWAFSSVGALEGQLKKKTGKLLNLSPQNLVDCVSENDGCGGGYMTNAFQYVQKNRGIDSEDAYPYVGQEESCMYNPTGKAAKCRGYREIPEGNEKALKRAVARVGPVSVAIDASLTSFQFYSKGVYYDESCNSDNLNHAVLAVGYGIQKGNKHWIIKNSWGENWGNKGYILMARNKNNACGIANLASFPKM

Procathepsin L = Procathepsin L (Homo sapiens, UniProt P07711); assay: Binding affinity of compound was evaluated against cathepsin L.
Procathepsin L, sequence (P07711 whole entry): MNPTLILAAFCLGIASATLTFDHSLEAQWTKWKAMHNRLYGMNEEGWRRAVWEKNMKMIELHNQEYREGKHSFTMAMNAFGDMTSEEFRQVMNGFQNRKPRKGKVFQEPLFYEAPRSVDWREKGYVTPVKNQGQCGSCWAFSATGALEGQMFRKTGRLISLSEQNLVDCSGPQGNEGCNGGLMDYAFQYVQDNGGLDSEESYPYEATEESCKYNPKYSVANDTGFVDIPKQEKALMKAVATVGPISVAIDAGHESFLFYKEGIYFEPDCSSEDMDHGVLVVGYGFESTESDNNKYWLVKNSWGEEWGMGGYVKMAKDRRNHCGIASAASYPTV
How it was run: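 Then Z-Phe-Arg-AMC 10 µM (at Km) added. AMC release followed kinetically (ex355/em460) at room temperature, with inhibitor-free controls. Apparent Ki by Morrison or Henderson tight-binding fit.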

Cathepsin S, sequence (P25774 whole entry): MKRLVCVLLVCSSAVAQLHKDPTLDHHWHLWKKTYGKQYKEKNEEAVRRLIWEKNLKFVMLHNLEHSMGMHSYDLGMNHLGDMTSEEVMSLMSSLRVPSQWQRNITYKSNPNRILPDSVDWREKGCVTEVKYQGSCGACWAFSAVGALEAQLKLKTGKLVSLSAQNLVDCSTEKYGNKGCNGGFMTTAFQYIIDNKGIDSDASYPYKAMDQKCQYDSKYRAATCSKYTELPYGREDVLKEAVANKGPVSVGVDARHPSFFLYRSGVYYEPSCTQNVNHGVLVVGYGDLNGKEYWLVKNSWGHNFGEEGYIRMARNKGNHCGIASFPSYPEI

Row | SMILES | Ki (Cathepsin S) [nM] | Ki (Cathepsin B) [nM] | Ki (Cathepsin K) [nM] | Ki (Procathepsin L) [nM]
1 | COCC(=O)[C@H](CCc1ccccc1)NC(=O)[C@H](CC(C)C)NC(=O)OCc1ccccc1 | 1960 | > 150000 | 607 | 22300
2 | CCCC[C@H](NC(=O)[C@@H](NC(=O)c1ccc(CN)cc1)C(C)CC)C(=O)CO (some centres not stated) | 460 | 1250 | 20 | 130
3 | CCC(C)[C@H](NC(=O)c1cccc(C(N)=O)c1)C(=O)N[C@@H](CCc1ccccc1)C(=O)CO (some centres not stated) | 88 | 1440 | 111 | 790
4 | CC(=O)[C@H](CCc1ccccc1)NC(=O)[C@H](CC(C)C)NC(=O)OCc1ccccc1 |  | 519000 | 1440 | 
5 | CCCC[C@H](NC(=O)[C@@H](NC(=O)c1cccc(C(N)=O)c1)C(C)CC)C(=O)CO (some centres not stated) | 110 | 1140 | 110 | 760

The remaining lines, values ahead:

Row | Ki (Cathepsin S) [nM] | Ki (Cathepsin B) [nM] | Ki (Cathepsin K) [nM] | Ki (Procathepsin L) [nM] | SMILES
6 | 451 | 119000 | 1000 | 6340 | CC(C)C[C@H](NC(=O)OCc1ccccc1)C(=O)N[C@@H](CCc1ccccc1)C(=O)COCc1ccccc1
7 | 46 | 1950 | 3 | 17 | CC(C)C[C@H](NC(=O)c1ccc(CN)cc1)C(=O)N[C@@H](CCc1ccccc1)C(=O)CO
8 | 4500 | > 150000 | 947 | 16700 | CCOCC(=O)[C@H](CCc1ccccc1)NC(=O)[C@H](CC(C)C)NC(=O)OCc1ccccc1
9 | 188 | 34700 | 25 | 640 | CC(C)C[C@H](NC(=O)OCc1ccccc1)C(=O)N[C@@H](CCc1ccccc1)C(=O)CO
10 | 180 | 270 | 4 | 81 | CCC(C)[C@H](NC(=O)c1cccc(CN)c1)C(=O)N[C@@H](CCc1ccccc1)C(=O)CO (some centres not stated)
11 | 811 | 32200 | 67 | 3000 | CCC(C)[C@H](NC(=O)OCc1ccccc1)C(=O)N[C@@H](CCc1ccccc1)C(=O)CO (some centres not stated)
